One may read the Km as the substrate concentration at which the rate is half of its maximum. For orientation: inhibition means the drop in the measured response relative to a control, in per cent. For orientation: pIC50 means the IC50 on a negative log10 scale, so that one unit is a factor of ten.

For series [1], the system named is CCOC(=O)c1c(C)oc2cc(OCCc3ccccc3)c(OCc3oc4cc(OC)c(OS(=O)(=O)O)cc4c3C(=O)OCC)cc12. Nature of the series: Non competitive inhibition of human thrombin assessed as substrate Vmax at 1 uM using varying levels of spectrozyme TH as substrate measured after 10 mins by Michaelis-Menten plot analysis (reference value: 51.0 +/- 2.8 mAU/min).
Series [2] has the same test system. Nature of the series: Non competitive inhibition of human thrombin assessed as substrate Vmax at 10 uM using varying levels of spectrozyme TH as substrate measured after 10 mins by Michaelis-Menten plot analysis (reference value: 51.0 +/- 2.8 mAU/min).
Series [3] has the same test system. In words: Non competitive inhibition of human thrombin assessed as substrate Vmax at 40 uM using varying levels of spectrozyme TH as substrate measured after 10 mins by Michaelis-Menten plot analysis (reference value: 51.0 +/- 2.8 mAU/min).
Series [4] shares this test system. In words: Non competitive inhibition of human thrombin assessed as substrate Km at 1 uM using varying levels of spectrozyme TH as substrate measured after 10 mins by Michaelis-Menten plot analysis (reference value: 9.3 +/- 2.8 uM).
Series [5] shares this test system. Nature of the series: Non competitive inhibition of human thrombin assessed as substrate Km at 2 uM using varying levels of spectrozyme TH as substrate measured after 10 mins by Michaelis-Menten plot analysis (reference value: 9.3 +/- 2.8 uM).
For series [6] the test system is unchanged. Nature of the series: Non competitive inhibition of human thrombin assessed as substrate Km at 10 uM using varying levels of spectrozyme TH as substrate measured after 10 mins by Michaelis-Menten plot analysis (reference value: 9.3 +/- 2.8 uM).
Series [7] has the same test system. Nature of the series: Non competitive inhibition of human thrombin assessed as substrate Km at 40 uM using varying levels of spectrozyme TH as substrate measured after 10 mins by Michaelis-Menten plot analysis (reference value: 9.3 +/- 2.8 uM).
The test system of series [8] is CCOC(=O)c1c(C)oc2cc(OCc3ccccc3)c(OCc3oc4cc(OCC5CCCCC5)c(OS(=O)(=O)O)cc4c3C(=O)OCC)cc12. Nature of the series: Mixed-type inhibition of human thrombin assessed as substrate Vmax at 1 uM using varying levels of spectrozyme TH as substrate measured after 10 mins by Michaelis-Menten plot analysis (reference value: 48.2 +/- 2.8 mAU/min).
Series [9] has the same test system. Nature of the series: Mixed-type inhibition of human thrombin assessed as substrate Vmax at 2 uM using varying levels of spectrozyme TH as substrate measured after 10 mins by Michaelis-Menten plot analysis (reference value: 48.2 +/- 2.8 mAU/min).
For series [10] the test system is unchanged. Nature of the series: Mixed-type inhibition of human thrombin assessed as substrate Vmax at 10 uM using varying levels of spectrozyme TH as substrate measured after 10 mins by Michaelis-Menten plot analysis (reference value: 48.2 +/- 2.8 mAU/min).
For series [11] the test system is unchanged. In words: Mixed-type inhibition of human thrombin assessed as substrate Vmax at 40 uM using varying levels of spectrozyme TH as substrate measured after 10 mins by Michaelis-Menten plot analysis (reference value: 48.2 +/- 2.8 mAU/min).
Series [12] has the same test system. Nature of the series: Mixed-type inhibition of human thrombin assessed as substrate Km at 1 uM using varying levels of spectrozyme TH as substrate measured after 10 mins by Michaelis-Menten plot analysis (reference value: 8.6 +/- 2.8 uM).
Series [13] shares this test system. Nature of the series: Mixed-type inhibition of human thrombin assessed as substrate Km at 2 uM using varying levels of spectrozyme TH as substrate measured after 10 mins by Michaelis-Menten plot analysis (reference value: 8.6 +/- 2.8 uM).
The test system is the same in series [14]. Nature of the series: Mixed-type inhibition of human thrombin assessed as substrate Km at 10 uM using varying levels of spectrozyme TH as substrate measured after 10 mins by Michaelis-Menten plot analysis (reference value: 8.6 +/- 2.8 uM).
Series [15] shares this test system. Nature of the series: Mixed-type inhibition of human thrombin assessed as substrate Km at 40 uM using varying levels of spectrozyme TH as substrate measured after 10 mins by Michaelis-Menten plot analysis (reference value: 8.6 +/- 2.8 uM).
Series [16] addresses T1, Prothrombin (Homo sapiens, UniProt P00734). Nature of the series: Partial allosteric inhibition of human thrombin at 500 uM using spectrozyme TH as substrate pretreated for 10 mins followed by substrate addition by spectrophotometric method relative to control.
The target in series [17] is T1, Prothrombin. In words: Partial allosteric inhibition of human thrombin using spectrozyme TH as substrate pretreated for 10 mins followed by substrate addition by spectrophotometric method. Summed up:
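Chromogenic substrate hydrolysis by thrombin read spectrophotometrically in 20 mM Tris-HCl pH 7.4 with […], 100 mM NaCl and 0.1% PEG 8000 at 25 °C. Sigmoidal fits gave IC50 and efficacy (ΔY). Errors ±1 S.E.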

Series [18] deals with T1, Prothrombin. Nature of the series: Partial allosteric inhibition of human thrombin at 300 uM using spectrozyme TH as substrate pretreated for 10 mins followed by substrate addition by spectrophotometric method relative to control.

pIC50: −log10 of the molar value. Active and inactive are the calls of the source. The rule behind the calls is not given here. Where only a bound is given, the exact number is not on record here.

For “Prothrombin (Homo sapiens) (from UniProt P00734)”, the Vmax in [1] was found to be 44.1 mAU/min; in series [2], 30.9 mAU/min; in series [3], 23.7 mAU/min; in [8], 43.8 mAU/min; in [9] it was 38.7 mAU/min; in series [10], 32.5 mAU/min. Also, the Vmax in series [11] is 26.5 mAU/min. Also, the Km in series [4] amounted to 8.3 µM; in [5], 9.2 µM; in series [6], 7.4 µM; in [7], 6.8 µM; in series [12], 8.8 µM; in series [13], 10.7 µM. Also, the results for the Km in [14] and in series [15] were 29.7 µM and 61 µM, respectively.
For the compound `CCOC(=O)c1c(C)oc2cc(OCC3CCCCC3)c(OS(=O)(=O)O)cc12`, the inhibition at Prothrombin [16] is > 50%. The pIC50 at Prothrombin [17] is < 3.30.
Consider `CCOC(=O)c1c(C)oc2cc(OC)c(OCc3oc4cc(OCC5CCCCC5)c(OS(=O)(=O)O)cc4c3C(=O)OCC)cc12`, for which, on Prothrombin [18], the inhibition is > 50%. Also, at Prothrombin [17], the Efficacy was 77% and the pIC50 is 5.42.
For the compound `COc1cc2oc(C)c(C(=O)OCCOS(=O)(=O)O)c2cc1OS(=O)(=O)O`, the inhibition on Prothrombin [16] was > 50%. For the same compound, the pIC50 at Prothrombin [17] was < 3.30.
As to `CCOC(=O)c1c(C)oc2cc(OCc3cccc(OCOC)c3)c(OCc3oc4cc(OC)c(OS(=O)(=O)O)cc4c3C(=O)OCC)cc12`, on Prothrombin [18], the inhibition was > 50%. Further, at Prothrombin [17], the Efficacy was 59% and the pIC50 is 5.40.
The like results for `CCOC(=O)c1c(C)oc2cc(OCc3ccccc3)c(OCc3oc4cc(OC)c(OS(=O)(=O)O)cc4c3C(=O)OCC)cc12` were, in that order, > 50%, 57% and 5.70.
For `COc1cc2oc(C)c(C(=O)OCc3ccccc3)c2cc1OS(=O)(=O)O`, on Prothrombin [16], the inhibition is > 50%. Besides, on Prothrombin [17], the Efficacy turned out to be 95% and the negative logarithm of the IC50 (pIC50) is 3.77.
With `CCOC(=O)c1c(C)oc2cc(OCC3CCCCC3)c(OCc3oc4cc(OCC5CCCCC5)c(OS(=O)(=O)O)cc4c3C(=O)OCC)cc12`, the inhibition on Prothrombin [18] was > 50%. On Prothrombin [17], the Efficacy turned out to be 93% and the pIC50 is 5.06.
As for `CCOC(=O)c1c(C)oc2cc(OCc3cccc(OS(=O)(=O)O)c3)c(OS(=O)(=O)O)cc12`, the inhibition on Prothrombin [16] is > 50%. Further, the negative logarithm of the IC50 (pIC50) on Prothrombin [17] is < 3.30.
On to `CCOC(=O)c1c(C)oc2cc(OCc3cccc(OC(C)C)c3)c(OCc3oc4cc(OC)c(OS(=O)(=O)O)cc4c3C(=O)OCC)cc12`, for which the inhibition at Prothrombin [18] is > 50%. At Prothrombin [17], the Efficacy was 57% and the pIC50 was 5.59.
As for `CCOC(=O)c1c(C)oc2cc(OCc3ccccc3)c(OCc3oc4cc(OC)c(OS(=O)(=O)O)cc4c3C(=O)OCCOS(=O)(=O)O)cc12`, at Prothrombin [18], the inhibition is > 50%. Moreover, on Prothrombin [17], the Efficacy worked out at 74% and the pIC50 was 4.85.
Turning to `CCOC(=O)c1c(C)oc2cc(OCc3ccc(OC(C)C)cc3)c(OCc3oc4cc(OC)c(OS(=O)(=O)O)cc4c3C(=O)OCC)cc12`, the inhibition at Prothrombin [18] was > 50%. At Prothrombin [17], the Efficacy was 74% and the pIC50 is 5.64.
The like results for `CCOC(=O)c1c(COc2cc3c(C(=O)OCc4ccc(OCOC)cc4)c(C)oc3cc2OC)oc2cc(OC)c(OS(=O)(=O)O)cc12` were, in that order, > 50%, 66% and 5.59.
As for `CCOC(=O)c1c(C)oc2cc(OCc3ccccc3)c(OCc3cccc(S(=O)(=O)O)c3)cc12`, at Prothrombin [16], the inhibition was > 50%. On Prothrombin [17], the pIC50 was < 3.30.
On to `CCOC(=O)c1c(C)oc2cc(Oc3cccc(OS(=O)(=O)O)c3)c(OCc3oc4cc(OC)c(OS(=O)(=O)O)cc4c3C(=O)OCC)cc12`, for which the inhibition result at Prothrombin [18] was “inactive”. Further, the pIC50 at Prothrombin [17] is < 3.52.
Regarding `Cc1oc2cc(OCc3ccccc3)c(OS(=O)(=O)O)cc2c1C(=O)O`, at Prothrombin [16], the inhibition is > 50%. Moreover, the pIC50 at Prothrombin [17] is < 3.30.
Turning to `CCOC(=O)c1c(C)oc2cc(OCC3CCCCC3)c(OCc3oc4cc(OC)c(OS(=O)(=O)O)cc4c3C(=O)OCC)cc12`, the inhibition at Prothrombin [18] was > 50%. Moreover, at Prothrombin [17], the Efficacy was determined as 63% and the pIC50 was 5.59.
For the compound `CCCOC(=O)c1c(COc2cc3c(C(=O)OCc4ccccc4)c(C)oc3cc2OC)oc2cc(OC)c(OS(=O)(=O)O)cc12`, the inhibition at Prothrombin [18] is > 50%. For the same compound, on Prothrombin [17], the Efficacy was found to be 68% and the pIC50 was 5.31.
Regarding `CCOC(=O)c1c(C)oc2cc(OCc3cccc(OCOC)c3)c(OS(=O)(=O)O)cc12`, the inhibition on Prothrombin [16] was > 50%. Also, at Prothrombin [17], the Efficacy came out at 75.9% and the pIC50 is 3.64.
Turning to `CCOC(=O)c1c(C)oc2cc(OCc3ccc(OCOC)cc3)c(OCc3oc4cc(OC)c(OS(=O)(=O)O)cc4c3C(=O)OCC)cc12`, the inhibition on Prothrombin [18] was > 50%. Moreover, at Prothrombin [17], the Efficacy stood at 61% and the pIC50 was 5.48.
In the case of `CCOC(=O)c1c(C)oc2cc(OCc3ccc(OC(C)C)cc3)c(OS(=O)(=O)O)cc12`, at Prothrombin [16], the inhibition was > 50%. Besides, the pIC50 on Prothrombin [17] is < 3.30.
With `CCOC(=O)c1c(C)oc2cc(OCc3ccccc3)c(OS(=O)(=O)O)cc12`, the inhibition at Prothrombin [16] was > 50%. Also, at Prothrombin [17], the Efficacy was found to be 72% and the pIC50 was 3.87.
Consider `CCOC(=O)c1c(C)oc2cc(OC)c(OCc3cccc(S(=O)(=O)O)c3)cc12`, for which the inhibition on Prothrombin [16] was > 50%. On Prothrombin [17], the Efficacy is 101% and the pIC50 was 3.87.
Take `CCOC(=O)c1c(COc2cc3c(C(=O)OCCc4ccccc4)c(C)oc3cc2OC)oc2cc(OC)c(OS(=O)(=O)O)cc12`: the inhibition on Prothrombin [18] was > 50%. Moreover, on Prothrombin [17], the Efficacy was determined as 58% and the pIC50 was 5.49.
As to `CCOC(=O)c1c(C)oc2cc(OCc3cccc(OC(C)C)c3)c(OS(=O)(=O)O)cc12`, the inhibition on Prothrombin [16] was > 50%. The pIC50 at Prothrombin [17] was < 3.30.
With `CCOC(=O)c1c(C)oc2cc(OS(=O)(=O)O)c(OCc3oc4cc(OC)c(OS(=O)(=O)O)cc4c3C(=O)OCC)cc12`, the inhibition entry on Prothrombin [18] is “inactive”. Further, the pIC50 on Prothrombin [17] was < 3.52.
Take `COC(=O)c1c(C)oc2cc(OCc3cccc(OS(=O)(=O)O)c3)c(OCc3cccc(S(=O)(=O)O)c3)cc12`: on Prothrombin [16], the inhibition was > 50%. The pIC50 on Prothrombin [17] is < 3.30.

Values taken from ChEMBL document CHEMBL4184294, “A small group of sulfated benzofurans induces steady-state submaximal inhibition of thrombin” (Bioorg Med Chem Lett, 2018).
